Results from paper PMC552956 (Nucleic Acids Research, 2005).
“And” between values parts separate entries of the source, which are not always exact repeats. Equal values may be shown once. “Also recorded” adds a separate entry of the source.

What was measured:
[1] = biological target: HIV-1 RT-associated RNase H (Human immunodeficiency virus type 1 group M subtype B, UniProt P04585); test: RNase H activity on fluorescent RNA/DNA hybrid, HIV-1 RT; type: biochemical; conditions: for IC50: IC50 HIV-1 RT; for IC50 / IC50 HIV-1 RT: RNase H activity, triplicate assays
How it was run: (§1)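 RNase H cleavage of a fluorescent RNA/DNA hybrid was measured with recombinant E. coli-expressed RT (wild-type p66/p51 for HIV-1; same expression system for HIV-2). Test compound, from a 20 mM DMSO stock, was tested in 2-fold dilutions from 100 μM to […]. Fluorescence was read every 40 s over 30 min. Rates came from the linear portion of the curves, and dose–response curves were fitted. Assays were run in triplicate.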

[2] = biological target: HIV-2 RT-associated RNase H (Human immunodeficiency virus type 2 subtype A, UniProt P04584); test: RNase H activity on fluorescent RNA/DNA hybrid, HIV-2 RT; type: biochemical; conditions: for IC50 HIV-2 RT: RNase H activity, triplicate assays
Sequence of HIV-2 RT-associated RNase H (P04584 613-1171 limits assumed): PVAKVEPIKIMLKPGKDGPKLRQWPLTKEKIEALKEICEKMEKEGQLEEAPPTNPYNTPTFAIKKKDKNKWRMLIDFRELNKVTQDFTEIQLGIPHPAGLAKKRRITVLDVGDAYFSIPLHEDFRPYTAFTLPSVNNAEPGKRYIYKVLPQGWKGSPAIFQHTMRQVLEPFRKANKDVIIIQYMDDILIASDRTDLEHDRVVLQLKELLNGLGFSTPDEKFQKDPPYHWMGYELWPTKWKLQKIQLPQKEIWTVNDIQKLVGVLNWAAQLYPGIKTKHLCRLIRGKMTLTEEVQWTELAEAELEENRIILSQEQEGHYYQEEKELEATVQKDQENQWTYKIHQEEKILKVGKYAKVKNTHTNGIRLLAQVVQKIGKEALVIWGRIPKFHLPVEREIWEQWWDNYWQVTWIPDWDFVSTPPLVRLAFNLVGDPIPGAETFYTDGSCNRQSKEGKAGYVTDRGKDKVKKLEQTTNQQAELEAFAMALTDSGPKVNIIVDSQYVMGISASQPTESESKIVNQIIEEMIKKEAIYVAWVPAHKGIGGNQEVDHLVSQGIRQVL
Sequence of HIV-2 RT-associated RNase H (P04584 613-1051 partner limits assumed): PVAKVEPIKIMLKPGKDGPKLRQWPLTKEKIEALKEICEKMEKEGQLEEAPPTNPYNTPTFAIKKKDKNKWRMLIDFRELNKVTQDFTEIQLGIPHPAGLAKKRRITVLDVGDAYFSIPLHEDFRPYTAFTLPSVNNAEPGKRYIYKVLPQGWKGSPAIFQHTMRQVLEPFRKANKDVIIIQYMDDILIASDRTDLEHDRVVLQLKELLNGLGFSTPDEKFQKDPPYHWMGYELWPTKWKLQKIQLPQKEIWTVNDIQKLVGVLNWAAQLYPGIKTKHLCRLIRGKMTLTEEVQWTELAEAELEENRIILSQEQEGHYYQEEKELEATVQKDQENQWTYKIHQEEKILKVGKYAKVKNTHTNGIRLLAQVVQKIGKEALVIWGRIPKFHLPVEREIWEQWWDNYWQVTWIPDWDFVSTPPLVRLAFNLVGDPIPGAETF
How it was run: as §1

E.coli RNase HI = biological target: T1, E.coli RNase HI (Escherichia coli, UniProt P0A7Y4); test: RNase H activity on fluorescent RNA/DNA hybrid, E.coli RNase H; type: biochemical; conditions: for IC50: IC50 E.c. Rnase H
T1 sequence (P0A7Y4 1-155): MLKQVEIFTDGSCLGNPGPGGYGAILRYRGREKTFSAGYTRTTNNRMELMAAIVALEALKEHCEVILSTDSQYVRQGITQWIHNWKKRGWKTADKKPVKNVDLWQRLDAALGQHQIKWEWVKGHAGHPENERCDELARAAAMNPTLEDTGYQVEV

human RNase H = biological target: T2, human RNase H (Homo sapiens, UniProt O60930); test: RNase H activity on fluorescent RNA/DNA hybrid, human RNase H; type: biochemical
T2 sequence (O60930 1-286): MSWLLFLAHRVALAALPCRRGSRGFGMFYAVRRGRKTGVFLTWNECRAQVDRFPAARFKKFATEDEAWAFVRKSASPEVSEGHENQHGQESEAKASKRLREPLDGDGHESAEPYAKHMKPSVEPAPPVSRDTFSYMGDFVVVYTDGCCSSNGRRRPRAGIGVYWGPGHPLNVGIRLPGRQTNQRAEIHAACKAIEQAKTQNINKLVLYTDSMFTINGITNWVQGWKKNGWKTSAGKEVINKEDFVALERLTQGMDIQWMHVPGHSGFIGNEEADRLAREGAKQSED

[3] = biological target: HIV-1 RT RNase H activity (Human immunodeficiency virus type 1 group M subtype B, UniProt P04585); test: HIV-1 RT-catalyzed polypurine tract; type: biochemical; conditions: single concentration of 50 μM
How it was run: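 Recombinant wild-type p66/p51 HIV-1 RT was expressed in E. coli. The substrate was a 5′[32P]-labeled HIV-1 PPT RNA primer, extended at its 3′ end by five deoxynucleotides, hybridized to its DNA complement. Test compound was diluted from a 20 mM DMSO stock into reaction buffer and tested at 50 μM. Controls were no inhibitor and DMSO alone. PPT hydrolysis products were assessed qualitatively.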

HIV-1 RT DNA polymerase = HIV-1 RT DNA polymerase (Human immunodeficiency virus type 1 group M subtype B, UniProt P04585); test: DNA-dependent DNA polymerase activity of HIV-1 RT; type: biochemical; conditions: single concentration of 50 μM
HIV-2 RT DNA polymerase = HIV-2 RT DNA polymerase (Human immunodeficiency virus type 2 subtype A, UniProt P04584); test: DNA polymerase activity of HIV-2 RT; type: biochemical; conditions: 50 μM
Sequence of HIV-2 RT DNA polymerase (P04584 613-1171 limits assumed): as the sequence (P04584 613-1171 limits assumed) above
Sequence of HIV-2 RT DNA polymerase (P04584 613-1051 partner limits assumed): as the sequence (P04584 613-1051 partner limits assumed) above

12mer RNA/DNA hybrid = test: Surface plasmon resonance binding to immobilized RNA/DNA hybrid; conditions: SPR; for binding to RNA/DNA hybrid substrate: concentration range of 50 nM–10 mM
HIV-1 infection = test: Cellular models of HIV-1 infection; type: cell-based

Structure (SMILES)	IC50 [1]	IC50 [2] [µM]	IC50 (E.coli RNase HI; triplicate assays)	IC50 (human RNase H) [µM]	binding to RNA/DNA hybrid substrate (12mer RNA/DNA hybrid)	further results
CC(C)c1ccc(O)c(=O)cc1 [γ-Thujaplicin, 2-hydroxy-5-1(methylethyl)-2,4,6-cycloheptatrien-1-one]	> 100 µM	> 100	> 100 µM	2		IC50 HIV-1 RT [1]: failed to inhibit; IC50 HIV-2 RT [2]: failed to inhibit
CC(C)c1ccc(O)c(=O)c(O)c1 [β-Thujaplicinol, 2,7-dihydroxy-4-1(methylethyl)-2,4,6-cycloheptatrien-1-one]	0.2 µM and 0.21 µM	0.77	~50 µM and 50 µM		do not bind	Ki [1]: 0.2 ± 0.07 µM; mode of inhibition of HIV-1 RT/RNase H ([1]; non-linear fitting): mixed-type inhibition; E.coli RNase H less sensitive than HIV-1 RNase H (E.coli RNase HI): ~250 fold; inhibition of PPT processing [3]: almost complete inhibition; inhibition of DNA-dependent DNA polymerase activity of HIV-1 RT (HIV-1 RT DNA polymerase): failed to inhibit; also recorded: without affecting; also recorded: do not inhibit; also recorded: unaffected; inhibition of DNA polymerase activity of HIV-2 RT (HIV-2 RT DNA polymerase): without affecting; also recorded: unaffected; activity in cellular models of HIV-1 infection (HIV-1 infection): inactive
O=c1cccccc1O [Tropolone, 2-hydroxy-2,4,6-cycloheptatrien-1-one]	> 100 µM	> 100	> 100 µM	3		
CC(C)c1cccc(=O)c(O)c1 [β-Thujaplicin, 2-hydroxy-4-(1-methylethyl)-2,4,6-cycloheptatrien-1-one]	> 100 µM	> 100	> 100 µM	> 100	do not bind	IC50 HIV-1 RT [1]: completely inactive; IC50 HIV-2 RT [2]: completely inactive; IC50 E.c. Rnase H (E.coli RNase HI; triplicate assays): completely inactive; IC50 Hu Rnase H (human RNase H; triplicate assays): completely inactive
CC(C)=CCc1ccc(=O)c(O)cc1C(C)C [Nootkatin, 2-hydroxy-5-(3-methyl-2-butenyl)-4-(1-methylethyl)-2,4,6-cycloheptatrien-1-one]	> 100 µM	> 100	> 100 µM	25		
CC[n+]1c(-c2ccccc2)c2cc(N)ccc2c2ccc(N)cc21 [ethidium bromide, reference compound]						Kd (12mer RNA/DNA hybrid; read-out: Kd for intercalation into RNA/DNA hybrid, 25°C): ~1.5 µM
CC(C)c1ccccc(=O)c1O [α-Thujaplicin, 2-hydroxy-3-(1-methylethyl)-2,4,6-cycloheptatrien-1-one]	50 µM	33	> 100 µM	12	do not bind	
